Experimental data: ChEMBL document CHEMBL1152591, “Design, synthesis and structure-activity relationship of 2-(3',4',5'-trimethoxybenzoyl)-benzo[b]furan derivatives as a novel class of inhibitors of tubulin polymerization” (Bioorg Med Chem, 2009)

What was measured:
[1] = Cytotoxicity against human Molt4/C8 cells after 2 days; details: MOLT-4, 48 h
FM3A = test: Cytotoxicity against mouse FM3A0 cells after 2 days; type: functional, cell-based; details: 48 h
CCRF-CEM = test: Cytotoxicity against human CEM cells after 2 days; type: functional, cell-based; details: 48 h
L1210 = test: Cytotoxicity against mouse L1210 cells after 2 days; type: functional, cell-based; details: L1210, 48 h
Summary of the method: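 Cells were incubated with the compounds at 37 °C for two days, then counted on a Coulter counter. IC50 is the concentration that inhibits cell proliferation by 50%.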

HeLa = test: Cytotoxicity against human HeLa cells after 2 days; type: functional, cell-based; details: 48 h
K562 [2] = test: Cell cycle arrest in human K562 cells assessed as accumulation at G1 phase at 480 nM after 24 hrs by flow cytometry; type: functional
[3] = Inhibition of bovine tubulin polymerization; design: species or system Bos taurus
Summary of the method: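 Purified bovine brain tubulin (10 μM) in glutamate buffer was preincubated with varying compound concentrations at 30 °C, then cooled to 0 °C. GTP was added and the mixture warmed to 30 °C in a recording spectrophotometer. Assembly was followed by turbidity.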

K562 [4] = test: Cell cycle arrest in human K562 cells assessed as accumulation at sub-G0/G1 phase at 480 nM after 24 hrs by flow cytometry; type: functional
Bos taurus = species on record: Bos taurus; test: Displacement of [3H]colchicine from bovine tubulin at 5 uM
Summary of the method: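 Reaction mixtures held 1 μM bovine brain tubulin, 5 μM [3H]colchicine and 5 μM test compound. Inhibition of radiolabelled colchicine binding to tubulin is expressed as percent inhibition.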

K562 [5] = test: Cell cycle arrest in human K562 cells assessed as accumulation at S phase at 480 nM after 24 hrs by flow cytometry; type: functional
K562 [6] = test: Cell cycle arrest in human K562 cells assessed as accumulation at G2 phase at 480 nM after 24 hrs by flow cytometry; type: functional
K562 [7] = test: Cell cycle arrest in human K562 cells assessed as accumulation at G2 phase at 530 nM after 24 hrs by flow cytometry; type: functional
Summary of the method: (§1)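 K562 leukaemia cells were cultured for 24 h with compound at one fixed concentration. DNA content per cell was measured by the standard propidium iodide procedure and flow cytometry. Proportions of cells in the sub-G0–G1 (apoptotic), G0–G1, S and G2–M peaks were compared with an untreated control.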

K562 [8] = test: Cell cycle arrest in human K562 cells assessed as accumulation at G1 phase at 530 nM after 24 hrs by flow cytometry; type: functional; summary of the method: as §1
K562 [9] = test: Cell cycle arrest in human K562 cells assessed as accumulation at S phase at 530 nM after 24 hrs by flow cytometry; type: functional; summary of the method: as §1
K562 [10] = test: Cell cycle arrest in human K562 cells assessed as accumulation at sub-G0/G1 phase at 530 nM after 24 hrs by flow cytometry; type: functional; summary of the method: as §1
K562 [11] = test: Cell cycle arrest in human K562 cells assessed as accumulation at G2 phase at 420 nM after 24 hrs by flow cytometry; type: functional
K562 [12] = test: Cell cycle arrest in human K562 cells assessed as accumulation at G1 phase at 420 nM after 24 hrs by flow cytometry; type: functional
K562 [13] = test: Cell cycle arrest in human K562 cells assessed as accumulation at sub-G0/G1 phase at 420 nM after 24 hrs by flow cytometry; type: functional
K562 [14] = test: Cell cycle arrest in human K562 cells assessed as accumulation at S phase at 420 nM after 24 hrs by flow cytometry; type: functional

Row | SMILES | IC50 [1] | IC50 (FM3A) | IC50 (CCRF-CEM) | IC50 (L1210) | IC50 (HeLa) | also measured
1 | COc1cc(C(=O)c2cc3cccc(O)c3o2)cc(OC)c1OC | > 10000 nM | > 10000 nM | > 10000 nM | > 10000 nM | > 10000 nM | –
2 | COc1cc(C(=O)c2oc3ccc(O)cc3c2C)cc(OC)c1OC | 240 nM | 430 nM | 430 nM | 800 nM | 290 nM | Activity (K562 [2]): 18.79%; IC50 [3]: 1100 nM; Activity (K562 [4]): 22.13%; Activity (Bos taurus): 69%; Activity (K562 [5]): 33.83%; Activity (K562 [6]): 47.38%
3 | COc1ccc2cc(C(=S)c3cc(OC)c(OC)c(OC)c3)oc2c1 | 100 nM | 320 nM | 220 nM | 180 nM | 100 nM | –
4 | COc1cc(C(=O)c2cc3cc(C)ccc3o2)cc(OC)c1OC | 2500 nM | 8400 nM | 7200 nM | 7100 nM | > 10 nM | –
5 | COc1cc(C(=O)c2cc3ccc(O)cc3o2)cc(OC)c1OC | > 10000 nM | > 10000 nM | > 10000 nM | > 10000 nM | > 10000 nM | –
6 | COc1cc(C(=O)c2oc3ccccc3c2C)cc(OC)c1OC | 1300 nM | 2100 nM | 2000 nM | 2100 nM | 890 nM | –
7 | COc1cc(C(=O)c2oc3cccc(O)c3c2C)cc(OC)c1OC | 84 nM | 330 nM | 100 nM | 480 nM | 130 nM | IC50 [3]: 570 nM; Activity (K562 [7]): 65.12%; Activity (K562 [8]): 8.52%; Activity (Bos taurus): 85%; Activity (K562 [9]): 26.37%; Activity (K562 [10]): 7.6%
8 | COc1ccc(/C=C\c2cc(OC)c(OC)c(OC)c2)cc1O | – | – | – | – | – | Activity (Bos taurus): 99%
9 | COc1cc(C(=O)c2oc3cccc(OC)c3c2C)cc(OC)c1OC | 200 nM | 570 nM | 490 nM | 590 nM | 340 nM | Activity (K562 [11]): 50.2%; IC50 [3]: 1800 nM; Activity (K562 [12]): 7.7%; Activity (Bos taurus): 66%; Activity (K562 [13]): 21.24%; Activity (K562 [14]): 42.1%
10 | COc1cc(C(=O)c2oc3cc(O)ccc3c2C)cc(OC)c1OC | 1300 nM | > 10000 nM | 4300 nM | > 10000 nM | 260 nM | –
11 | COc1cc(C(=O)c2cc3ccc(OC)c(O)c3o2)cc(OC)c1OC | > 10000 nM | > 10000 nM | > 10000 nM | > 10000 nM | > 10000 nM | –
12 | COc1ccc2oc(C(=O)c3cc(OC)c(OC)c(OC)c3)cc2c1 | 9400 nM | > 10000 nM | > 10000 nM | > 10000 nM | > 10000 nM | –
13 | COc1ccc2c(N(C)C)c(C(=O)c3cc(OC)c(OC)c(OC)c3)oc2c1 | 48 nM | – | – | – | – | –
14 | COc1cc(C(=O)c2cc3cccc(OC)c3o2)cc(OC)c1OC | 7800 nM | > 10000 nM | > 10000 nM | > 10000 nM | > 10000 nM | –
15 | COc1cc(C(=O)c2cc3cc(O)ccc3o2)cc(OC)c1OC | > 10000 nM | > 10000 nM | > 10000 nM | > 10000 nM | > 10000 nM | –
16 | COc1ccc2cc(C(O)c3cc(OC)c(OC)c(OC)c3)oc2c1 (stereo not given) | 3000 nM | 7010 nM | > 10000 nM | > 10000 nM | > 10000 nM | –
